The results in this text go back to ChEMBL document CHEMBL1166010, “(E)-2-styrylchromones as potential anti-norovirus agents” (Bioorg Med Chem, 2010).

Bounds are passed on as bounds.

Data set [1] can be described thus: Cytotoxicity against mouse RAW264.7 cells after 48 hrs by MTT assay. It is filed as cell-based. On the technique in general: Tetrazolium dyes change colour on reduction, which living cells bring about.
A further data set concerns rhinovirus B14. Description: Antiviral activity against HRV-14 infected in human HeLa cells assessed as inhibition of viral plaque formation. The data set is classed as functional, organism-based. The following applies: Rhinovirus B.
A short description of data set [2]: Antiviral activity against MNV1 CW1 infected in mouse RAW264.7 cells assessed as inhibition of viral plaque formation after 24 hrs by neutral red staining. The data set is classed as functional, cell-based, Murine norovirus 1. The following applies: for IC50: Murine norovirus 1, CW1, RAW264.7, 24 h. Put shortly:
(§1)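 Confluent RAW 264.7 cells (plated at 5.0 × 10^5 cells/mL, 24 h, then maintenance medium with 2% FBS) infected 1 h at 37 °C with MNV-1.CW1 at 20-80 PFU/well, with compound present during infection and in first agarose overlay for 24 h. Second overlay with neutral red, further 24 h, plaques counted. Top concentration 50 µM (10 µM for some).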

A short description of data set [3]: Cytotoxicity against mouse RAW264.7 cells assessed as maximum non-toxic dose after 48 hrs by MTT assay. The data set is classed as cell-based. Put shortly: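 RAW 264.7 cells exposed 48 h to serial dilutions (top 150 µM, 100 µM for one compound) in duplicate, control 0.25% DMSO. MTT 0.5 mg/mL added for 4 h, formazan dissolved in DMSO, absorbance 550 nm. […] 3–4 independent experiments.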

Another data set has as its system rhinovirus A1B. Description: Antiviral activity against HRV-1B infected in human HeLa cells assessed as inhibition of viral plaque formation. The data set is classed as functional, organism-based, Human rhinovirus 1B. The note with it: Rhinovirus A.
A short description of data set [4]: Selectivity index, ratio of CC50 for mouse RAW264.7 cells to IC50 for MNV1 CW1 infected in mouse RAW264.7 cells. It is filed as functional.
Data set [5] is described as follows: Cytotoxicity against mouse RAW264.7 cells assessed as cell viability at 2.34 uM after 48 hrs by MTT assay. The data set is classed as cell-based. The following applies: read-out: Activity.
Data set [6] can be described thus: Antiviral activity against MNV1 CW1 infected in mouse RAW264.7 cells assessed as inhibition of viral plaque formation at 10 uM after 24 hrs by neutral red staining. The data set is classed as functional, Murine norovirus 1. The note with it: Norwalk virus, CW1, RAW264.7, 24 h. Put shortly:
as §1

Data set [7] can be described thus: Antiviral activity against MNV1 CW1 infected in mouse RAW264.7 cells assessed as inhibition of viral plaque formation at 50 uM after 24 hrs by neutral red staining. The data set is classed as functional, Murine norovirus 1. The note with it: Norwalk virus, CW1, RAW264.7, 24 h. The method, boiled down:
as §1

Data set [8] has as its system RAW264.7. Description: Cytotoxicity against mouse RAW264.7 cells at 100 uM after 48 hrs by MTT assay. The note with it: raw264.7, 48 h. The data set is classed as cell-based.
Data set [9] can be described thus: (§2) Antiviral activity against MNV1 CW1 infected in mouse RAW264.7 cells assessed as inhibition of viral plaque formation treated for 48 hrs after viral infection by neutral red staining. The data set is classed as functional, cell-based, Murine norovirus 1. The note with it: Norwalk virus, CW1, RAW264.7, 48 h. The method, boiled down: (§3)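 Compound added only in the agarose overlays for 48 h after 1 h MNV-1.CW1 infection of confluent RAW 264.7 cells; neutral red second overlay at 24 h, plaques counted after further 24 h. IC50 relative to DMSO-treated infected control; run alongside standard conditions.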

Data set [10] has as its system RAW264.7. The description is as §2. The data set is classed as functional, cell-based. The following applies: Murine norovirus 1. Put shortly:
as §3

The nature of data set [11]: Antiviral activity against MNV1 CW1 infected in mouse RAW264.7 cells assessed as inhibition of viral plaque formation treated for 1 hr during viral infection followed by 48 hrs compound addition post infection by neutral red staining. The data set is classed as functional, cell-based, Murine norovirus 1. The following applies: Norwalk virus, CW1, RAW264.7. Put shortly:
as §1

A short description of data set [12]: (§4) Antiviral activity against MNV1 CW1 infected in mouse RAW264.7 cells assessed as inhibition of viral plaque formation treated for 1 hr during viral infection by neutral red staining. The following applies: Norwalk virus, CW1, RAW264.7, 1 h. It is filed as functional, cell-based, Murine norovirus 1. Put shortly:
(§5)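 Time-of-addition variant: RAW 264.7 cells exposed to serial compound concentrations only during the 1 h MNV-1.CW1 infection at 37 °C, then compound-free agarose overlays (neutral red second overlay, 24 h + 24 h) and plaque count. IC50 vs DMSO control; three independent experiments in duplicate.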

Data set [13] deals with RAW264.7. The data set is described as §4. The following applies: Murine norovirus 1. It is filed as functional, cell-based. Put shortly:
as §5

As for `Cc1ccc(/C=C/c2cc(=O)c3ccccc3o2)cc1`, the CC50 (in general, the concentration that lowers cell viability or growth by half) at 48 h in [1] was above 150 µM. The IC50 (in general, the point on the concentration scale where inhibition reaches its midpoint) was above 6.25 µM in the data set with rhinovirus B14, 23.7 µM in data set [2] and above 6.25 µM in the data set on rhinovirus A1B. Further, the MNTC at 48 h in data set [3] (read-out: MNTD70) and in data set [3] (read-out: MNTD90) was above 150 µM each time. Moreover, in data set [4], the “Ratio CC50/IC50” value is above 6.3.
`C/C(=C\c1ccccc1)c1oc2ccccc2c(=O)c1O`: it took 46.7 µM to reach half-maximal cytotoxicity in data set [1] (CC50 at 48 h). In addition, the viability at 48 h, 2.34 µM in [5] was determined as 81%. Also, in [2], the IC50 was above 10 µM. The MNTC at 48 h in [3] (read-out: MNTD70) was 18.8 µM; in data set [3] (read-out: MNTD90), below 2.34 µM. Also, in data set [6], the inhibition (usually the percentage by which the read-out fell short of the control) at 10 µM was determined as 40.8%.
Turning to `O=c1cc(/C=C/c2ccc(O)cc2)oc2ccccc12`, the CC50 at 48 h in data set [1] was above 150 µM. In data set [5], the viability at 48 h, 2.34 µM amounted to 86%. For the same compound, the results for the IC50 (in the data set with rhinovirus B14; in data set [2]; with rhinovirus A1B) were 6.41 µM, above 50 µM and 9.29 µM, respectively. Besides, in data set [7], the inhibition at 50 µM worked out at 21.1%. Besides, the MNTC at 48 h in data set [3] (read-out: MNTD70) is above 150 µM; in data set [3] (read-out: MNTD90), below 2.34 µM.
`C/C(=C\c1ccccc1)c1cc(=O)c2ccccc2o1` displayed a CC50 at 48 h in [1] above 150 µM. In data set [2], the IC50 came out at 18 µM. The MNTC at 48 h in data set [3] (read-out: MNTD70) and in data set [3] (read-out: MNTD90) was above 150 µM each time. Further, in [4], the “Ratio CC50/IC50” value is above 8.3.
In data set [1], `O=c1ccoc2ccccc12` [CHROMONE] displayed a CC50 at 48 h above 150 µM. In data set [2], the “inhibition (INH)” value is 29.9% and the IC50 is above 50 µM. For the same compound, the MNTC at 48 h in data set [3] (read-out: MNTD70) is above 150 µM. Besides, the MNTC at 48 h in data set [3] (read-out: MNTD90) stood at 37.5 µM.
As for `O=c1cc(/C=C/c2ccccc2)oc2cccc(O)c12`, the Activity entry in the data set on RAW264.7 [8] is “Non-toxic”. The compound further returned a CC50 at 48 h in [1] above 150 µM. The IC50 was found to be 8.2 µM in data set [9], 7 µM in data set [2], 6.9 µM in [11] and 39 µM in [12]. Moreover, the inhibition result in the data set with RAW264.7 [10] and in the data set with RAW264.7 [13] was “Dose-dependent effect” throughout. The MNTC at 48 h in [3] (read-out: MNTD70) was above 150 µM; in [3] (read-out: MNTD90), 4.69 µM. Also, the “Ratio CC50/IC50” value in data set [4] is on record as above 21.6.
Regarding `O=c1cc(/C=C/c2ccccc2)oc2cccc(OCc3ccccc3)c12`, the 50% cytotoxic concentration (CC50) at 48 h in data set [1] was above 150 µM. In addition, the IC50 in data set [2] was above 50 µM. The inhibition at 50 µM in [7] is 39.4%. The results for the MNTC at 48 h in data set [3] (read-out: MNTD70) and in data set [3] (read-out: MNTD90) were above 150 µM and 75 µM, respectively.
As to `COc1c(/C=C/c2ccccc2)oc2ccccc2c1=O`, the CC50 at 48 h in [1] is above 150 µM. The IC50 came to 1.6 µM in the data set with rhinovirus B14, 37.9 µM in [2] and 1.1 µM in the data set with rhinovirus A1B. Besides, the MNTC at 48 h in data set [3] (read-out: MNTD70) was determined as 75 µM; in [3] (read-out: MNTD90), 37.5 µM. For the same compound, the “Ratio CC50/IC50” value in data set [4] is above 4.
For the compound `COc1ccc(/C=C/c2cc(=O)c3ccccc3o2)cc1`, the MNTC at 48 h is above 100 µM in data set [3] (read-out: MNTD70) and 50 µM in data set [3] (read-out: MNTD90).
In the case of `O=c1c(O)c(/C=C/c2ccccc2)oc2ccccc12`, the CC50 at 48 h in data set [1] is 52.1 µM. For the same compound, the figures for the IC50 (in the data set with rhinovirus B14; in data set [2]; in the data set with rhinovirus A1B) were 9.76 µM, above 10 µM and 5.13 µM, respectively. Also, the values for the MNTC at 48 h in data set [3] (read-out: MNTD70) and in [3] (read-out: MNTD90) were 18.8 µM and 2.34 µM, respectively. Besides, in data set [6], the inhibition at 10 µM came to 6.8%.
Regarding `O=c1cc(/C=C/c2ccc(Cl)cc2)oc2ccccc12`, the MNTC at 48 h in data set [3] (read-out: MNTD70) is above 150 µM; in data set [3] (read-out: MNTD90), 75 µM.
As to `O=c1cc(/C=C/c2ccccc2)oc2ccccc12`, in data set [1], the CC50 at 48 h is above 150 µM. Further, the IC50 in the data set with rhinovirus B14 is above 25 µM; in data set [2] it was 17.7 µM; in the data set with rhinovirus A1B, 6.19 µM. Further, the MNTC at 48 h in data set [3] (read-out: MNTD70) is above 150 µM; in [3] (read-out: MNTD90), 75 µM. Also, in data set [4], the “Ratio CC50/IC50” value is above 8.5.
